Laboratory results: ChEMBL document CHEMBL2146466, “Evaluation of dimerization-inhibitory activities of cyclic peptides containing a β-hairpin loop sequence of the EGF receptor” (2012)
The source made the active and inactive calls. No cut-off for these calls is given here. Where a SMILES comes first, the peptide text is derived from it.

Experiments:
[1] = target: Epidermal growth factor receptor (Homo sapiens) (UniProt P00533); assay: Inhibition of human recombinant EGF receptor autophosphorylation expressed in A431 cells at 10 uM after 5 mins by immunoblotting analysis; assay type: cell-based; settings: A-431
How it was run: (§1)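 A431 cells were seeded at 1×10^4/well, grown 4 days, then starved 24 h in serum-free medium with 1 mg/mL BSA. Cells were given peptide or PBS for 1 h at 37 °C, then 100 ng/mL human EGF for 5 min. Lysates in NP-40 buffer were diluted to 500 µg/mL protein and run on SDS-PAGE. Blots were probed with anti-EGFR pY1068, then stripped and re-probed for total EGFR. Mean of two independent experiments in duplicate.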

[2] = target: Epidermal growth factor receptor (Homo sapiens) (UniProt P00533); assay: Human recombinant EGF receptor dimer amount expressed in A431 cells at 10 uM after 10 mins by immunoblotting analysis relative to control; settings: A-431
[3] = system: A-431; assay: Antiproliferative activity against human A431 cells at 10 uM after 3 days by WST-8 assay; assay type: functional; settings: A-431, 72 h
How it was run: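 A431 cells in DMEM with 10% FBS were seeded at 5×10^3 cells/well and grown 24 h at 37 °C, 5% CO₂. Peptide at 10 µM, or distilled water as the 100% growth control, was added and cells were re-incubated 24 h for three consecutive days. WST-8 was then added for 90 min and absorbance read at 450 nm (reference 655 nm). Six replicate wells, three independent repeats; mean ± SD.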

[4] = target: Epidermal growth factor receptor (Homo sapiens) (UniProt P00533); assay: Inhibition of human recombinant EGF receptor autophosphorylation expressed in A431 cells at 1 nM after 5 mins by immunoblotting analysis; assay type: cell-based; settings: A-431; how it was run: as §1
[5] = target: Epidermal growth factor receptor (Homo sapiens) (UniProt P00533); assay: Inhibition of human recombinant EGF receptor dimerization expressed in A431 cells at 10 uM after 10 mins by immunoblotting analysis relative to CYNPTTYQMC; assay type: cell-based; settings: A-431
[6] = target: Epidermal growth factor receptor (Homo sapiens) (UniProt P00533); assay: Inhibition of human recombinant EGF receptor dimerization expressed in A431 cells at 10 uM after 10 mins by immunoblotting analysis relative to control; assay type: cell-based; settings: A-431
How it was run: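 Confluent A431 cells were solubilized in 20 mM HEPES pH 7.4 with 1% Triton X-100, 10% glycerol, 1 mM EGTA and 1 mM PMSF, and the extract was spun at 250,000×g. Supernatant at 2 µg/µL protein was pre-treated 60 min with 10 µM peptide, then given 0.21 µM human EGF for 10 min. Cross-linking was with 1 mM BS³ for 10 min, quenched with glycine. Dimer and monomer were resolved by SDS-PAGE and anti-EGFR immunoblot, with ECL quantification. Dimer without peptide was set to 1.0; mean ± SD of at least three experiments in duplicate.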

Sequence of Epidermal growth factor receptor (Homo sapiens) (P00533 whole entry): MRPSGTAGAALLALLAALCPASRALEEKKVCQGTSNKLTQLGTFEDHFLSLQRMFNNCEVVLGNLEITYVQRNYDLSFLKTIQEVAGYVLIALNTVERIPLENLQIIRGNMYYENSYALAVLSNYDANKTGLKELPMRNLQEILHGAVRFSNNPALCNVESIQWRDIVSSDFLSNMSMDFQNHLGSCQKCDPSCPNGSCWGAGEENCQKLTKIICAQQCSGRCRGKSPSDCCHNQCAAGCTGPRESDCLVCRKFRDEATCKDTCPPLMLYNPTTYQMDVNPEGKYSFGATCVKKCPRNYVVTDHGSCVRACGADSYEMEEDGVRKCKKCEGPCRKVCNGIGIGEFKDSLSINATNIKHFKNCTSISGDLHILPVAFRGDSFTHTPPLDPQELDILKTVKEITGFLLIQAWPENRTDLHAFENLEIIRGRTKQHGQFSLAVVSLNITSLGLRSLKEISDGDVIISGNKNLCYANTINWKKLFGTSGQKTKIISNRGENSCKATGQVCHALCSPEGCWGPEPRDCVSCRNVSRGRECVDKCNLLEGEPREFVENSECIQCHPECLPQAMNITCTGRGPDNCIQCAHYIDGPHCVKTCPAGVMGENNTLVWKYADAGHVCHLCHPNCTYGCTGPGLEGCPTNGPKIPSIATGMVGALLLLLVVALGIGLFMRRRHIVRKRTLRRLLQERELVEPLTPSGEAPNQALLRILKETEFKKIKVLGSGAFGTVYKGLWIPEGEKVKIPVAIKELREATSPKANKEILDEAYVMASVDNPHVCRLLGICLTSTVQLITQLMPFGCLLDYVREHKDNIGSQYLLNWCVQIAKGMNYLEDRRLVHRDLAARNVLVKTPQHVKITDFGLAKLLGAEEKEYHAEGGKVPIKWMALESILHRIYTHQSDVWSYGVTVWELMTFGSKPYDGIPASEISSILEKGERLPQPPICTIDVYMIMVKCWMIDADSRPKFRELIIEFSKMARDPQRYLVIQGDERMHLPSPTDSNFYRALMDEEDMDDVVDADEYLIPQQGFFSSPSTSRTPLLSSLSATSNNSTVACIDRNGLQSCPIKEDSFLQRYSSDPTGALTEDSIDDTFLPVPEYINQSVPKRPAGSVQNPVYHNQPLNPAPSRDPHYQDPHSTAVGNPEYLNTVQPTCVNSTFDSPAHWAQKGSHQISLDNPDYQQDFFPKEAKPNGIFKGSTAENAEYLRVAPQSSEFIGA

Molecule	inhibition [1]	residual activity [2] [%]	inhibition [4] [%]	inhibition [5] [%]	inhibition [6]	cell proliferation (% of vehicle) at 10 µM [3] [%]
CSCC[C@@H]1NC(=O)[C@H](CCC(N)=O)NC(=O)[C@H](Cc2ccc(O)cc2)NC(=O)[C@@H]2CSSC[C@H](NC(=O)[C@H](Cc3ccc(O)cc3)NC(=O)[C@@H](N)CSSC[C@@H](C(=O)O)NC1=O)C(=O)N1CCC[C@H]1C(=O)N[C@@H]([C@@H](C)O)C(=O)N2 (HELM PEPTIDE1{C.Y.C.P.T.C.Y.Q.M.C}$PEPTIDE1,PEPTIDE1,1:R3-10:R3|PEPTIDE1,PEPTIDE1,3:R3-6:R3$$$V2.0)	–	83	–	65	–	–
CSCC[C@H](NC(=O)[C@H](CCC(N)=O)NC(=O)[C@H](Cc1ccc(O)cc1)NC(=O)[C@@H]1CSSC[C@H](NC(=O)[C@H](Cc2ccc(O)cc2)NC(=O)[C@@H](N)CC(C)C)C(=O)N2CCC[C@H]2C(=O)N[C@@H]([C@@H](C)O)C(=O)N1)C(=O)N[C@@H](CC(=O)O)C(=O)O (HELM PEPTIDE1{L.Y.C.P.T.C.Y.Q.M.D}$PEPTIDE1,PEPTIDE1,3:R3-6:R3$$$V2.0)	–	90	–	32	–	–
CSCC[C@@H]1NC(=O)[C@H](CCC(N)=O)NC(=O)[C@H](Cc2ccc(O)cc2)NC(=O)[C@H]([C@@H](C)O)NC(=O)[C@H]([C@@H](C)O)NC(=O)[C@@H]2CCCN2C(=O)[C@H](CC(N)=O)NC(=O)[C@H](Cc2ccc(O)cc2)NC(=O)[C@@H](NC(=O)[C@H](CCSC)NC(=O)[C@H](CC(C)C)NC(=O)[C@@H]2CCCN2)CSSC[C@@H](C(=O)O)NC1=O (HELM PEPTIDE1{P.L.M.C.Y.N.P.T.T.Y.Q.M.C}$PEPTIDE1,PEPTIDE1,4:R3-13:R3$$$V2.0)	–	–	–	–	Active	–
H-LVYNKLTFQLEPNPHTK-OH	–	–	–	–	–	95

The next lines start with results.

inhibition [1]	residual activity [2] [%]	inhibition [4] [%]	inhibition [5] [%]	inhibition [6]	Molecule	cell proliferation (% of vehicle) at 10 µM [3] [%]
70%	68	45	–	–	CSCC[C@H]1NC(=O)[C@H](N)CSSC[C@H](C(=O)O)NC(=O)[C@@H](Cc2ccc(O)cc2)NC(=O)[C@@H](CC(N)=O)NC(=O)[C@H]2CCCN2C(=O)[C@@H]([C@H](C)O)NC(=O)[C@@H]([C@H](C)O)NC(=O)[C@@H](Cc2ccc(O)cc2)NC(=O)[C@@H](CCC(N)=O)NC1=O	81
Active	69	–	–	–	CSCC[C@@H]1NC(=O)[C@H](CCC(N)=O)NC(=O)[C@H](Cc2ccc(O)cc2)NC(=O)[C@H]([C@@H](C)O)NC(=O)[C@H]([C@@H](C)O)NC(=O)[C@@H]2CCCN2C(=O)[C@H](CC(N)=O)NC(=O)[C@H](Cc2ccc(O)cc2)NC(=O)[C@@H](N)CSSC[C@@H](C(=O)O)NC1=O	84
